The values that follow come from publication PMC6146385 (Acta Pharmaceutica Sinica. B, 2018).

In data set [1] the target is T1, AB sulfation in HLC (SULT2A1) (Homo sapiens, UniProt Q06520).
T1 sequence (Q06520 1-285): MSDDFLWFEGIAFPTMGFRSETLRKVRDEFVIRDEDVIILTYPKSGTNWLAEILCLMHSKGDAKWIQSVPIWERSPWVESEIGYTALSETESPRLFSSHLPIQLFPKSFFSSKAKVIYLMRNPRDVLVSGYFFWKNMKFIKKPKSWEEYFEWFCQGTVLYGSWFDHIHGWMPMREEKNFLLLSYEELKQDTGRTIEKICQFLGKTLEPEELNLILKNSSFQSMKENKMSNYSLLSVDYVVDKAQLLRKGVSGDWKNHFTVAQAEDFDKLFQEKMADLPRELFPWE
Kind of data set: Chemical inhibition of AB sulfation in HLC. Type of data set: biochemical. Particulars: for inhibition of AB sulfation / residual activity of AB sulfation: HLC, Fig. 2A.

Another data set deals with T2, SULT1E1 (Homo sapiens, UniProt P49888).
T2 sequence (P49888 1-294): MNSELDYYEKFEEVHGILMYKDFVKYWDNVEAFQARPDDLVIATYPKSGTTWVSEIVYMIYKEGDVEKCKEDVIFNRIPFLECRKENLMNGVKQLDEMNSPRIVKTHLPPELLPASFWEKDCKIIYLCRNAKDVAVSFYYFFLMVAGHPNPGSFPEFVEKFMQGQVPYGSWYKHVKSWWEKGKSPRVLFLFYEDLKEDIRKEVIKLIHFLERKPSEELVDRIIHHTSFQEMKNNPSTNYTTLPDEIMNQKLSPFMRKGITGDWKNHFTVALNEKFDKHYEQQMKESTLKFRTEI
Kind of data set: DHEA sulfation kinetics by recombinant SULT1E1. The class given is in vitro ADME.

For data set [2], the target named is T3, AB sulfation in cytosol of human kidney, small intestine and brain (Homo sapiens, UniProt Q06520).
T3 sequence (Q06520 1-285): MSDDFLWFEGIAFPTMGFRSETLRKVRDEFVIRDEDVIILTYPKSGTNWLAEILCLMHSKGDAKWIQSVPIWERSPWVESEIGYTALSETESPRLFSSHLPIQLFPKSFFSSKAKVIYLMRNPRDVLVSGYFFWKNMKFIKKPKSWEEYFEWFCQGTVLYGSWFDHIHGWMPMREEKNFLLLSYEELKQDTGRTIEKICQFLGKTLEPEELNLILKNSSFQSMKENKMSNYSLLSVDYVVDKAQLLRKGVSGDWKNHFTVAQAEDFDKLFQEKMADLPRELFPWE
The data set is described as follows: Inhibition of AB sulfation in cytosol of human kidney, small intestine and brain. Type of data set: biochemical. Particulars: Fig. S5.

The target in data set [3] is T4, SULT2A1 (Homo sapiens, UniProt Q06520).
T4 sequence (Q06520 1-285): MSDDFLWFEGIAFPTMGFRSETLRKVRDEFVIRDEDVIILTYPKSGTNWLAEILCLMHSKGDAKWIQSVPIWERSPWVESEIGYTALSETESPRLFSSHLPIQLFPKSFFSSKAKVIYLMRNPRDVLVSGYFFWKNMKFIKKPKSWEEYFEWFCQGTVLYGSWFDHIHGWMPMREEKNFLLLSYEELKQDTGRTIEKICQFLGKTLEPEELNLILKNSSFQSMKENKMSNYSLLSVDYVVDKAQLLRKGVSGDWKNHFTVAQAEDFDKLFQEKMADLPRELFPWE
Kind of data set: Inhibition of AB sulfation in rhSULT2A1. The class given is biochemical.

The target of data set [4] is T4, SULT2A1. The data set is described as follows: Sulfation of AB, DHEA and bufadienolides by recombinant human SULT2A1. Type of data set: in vitro ADME.
The test system of another data set is SULT2A1 (sulfation). The data set is described as follows: Sulfation kinetics and rate in pooled human liver cytosols. Type of data set: in vitro ADME. Particulars: human, pooled human liver cytosols (HLC), pH 7.4, Km, sulfation by HLC. The method in brief:
(§1)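 Substrate-concentration series with pooled mixed-gender human liver cytosol or recombinant human SULTs. Buffer is 50 mmol/L potassium phosphate, pH 7.4, with DTT 8 mmol/L, MgCl2 5 mmol/L and PAPS 4 mmol/L, at 37 °C and within linear formation conditions. Sulfate is quantified by LC–MS/MS. Eadie–Hofstee plots choose the Michaelis–Menten or substrate-inhibition fit. Km, Vmax (and Ksi) come from nonlinear regression. Duplicates in three independent experiments.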

Data set [5] has as its system pooled human liver cytosols (HLC). The data set is described as above. Type of data set: in vitro ADME. The method in brief: as §1
Experiment in data set [6]: as above
Type of data set: in vitro ADME. Particulars: human, pooled human liver cytosols (HLC), pH 7.4. The method in brief: as §1

Substrate in data set [7]: C[C@]12CC[C@H](O)CC1=CC[C@@H]1[C@@H]2CC[C@]2(C)C(=O)CC[C@@H]12
Kind of data set: Sulfation of AB, DHEA and bufadienolides by recombinant human SULT2A1. Type of data set: in vitro ADME. Particulars: other: sulfation by SULT2A1; pH 7.4; 37.0 °C.

Substrate in data set [8]: C[C@]12CC[C@H](O)CC1=CC[C@@H]1[C@@H]2CC[C@]2(C)C(=O)CC[C@@H]12
The data set is described as follows: DHEA sulfation kinetics by recombinant SULT1E1. The class given is in vitro ADME, human. Particulars: other: sulfation by SULT1E1; pH 7.4; 37.0 °C.

Consider `O=[N+]([O-])c1cc(Cl)c(O)c(Cl)c1` [DCNP, 2,6-dichloro-p-nitrophenol], for which the “inhibition of AB sulfation” value in [1] is listed as “less than 20%”.
What is called microsomal CLint is a measure of how fast metabolising enzymes remove a compound, apart from limits set by blood flow. One may read the IC50 as the concentration that inhibits the measured activity by half. A low value points to inhibition by little substance. Usually Km stands for the concentration of substrate that gives half-maximal velocity. With `C[C@]12CC[C@H](O)CC1=CC[C@@H]1[C@@H]2CC[C@]2(C)C(=O)CC[C@@H]12` [DHEA, dehydroepiandrosterone], the “CLint of SULT1E1-mediated sulfation, fold higher than for SULT2A1” value on SULT1E1 (SULT1E1 vs SULT2A1) was determined as 1.5 fold. The “Km of SULT1E1-mediated sulfation, fold lower than for SULT2A1” value at SULT1E1 (SULT1E1 vs SULT2A1) worked out at 7.2 fold. Moreover, the microsomal CLint is 4260 µL/min/mg on SULT1E1 (human, recombinant human SULT1E1 (rhSULT1E1), pH 7.4); 2940 µL/min/mg at SULT2A1 [4] (human, recombinant human SULT2A1 (rhSULT2A1), pH 7.4); 48.2 µL/min/mg in [6]. The “kinetic model of sulfation” value is “substrate inhibition kinetic model” on SULT1E1 (rhSULT1E1); “substrate inhibition kinetic model” on SULT2A1 [4] (rhSULT2A1, Eadie–Hofstee plot); “substrate inhibition kinetic model” in data set [5] (HLC, Eadie–Hofstee plot). In addition, the Ksi at SULT1E1 (sulfation by SULT1E1) came to 2.9 ± 1.2 µmol/L; at SULT2A1 [4] (sulfation by SULT2A1) it was 2.2 ± 0.9 µmol/L; in data set [5] (sulfation by HLC), 17.2 ± 2.9 µmol/L. Besides, in data set [2], the “inhibitory effect toward AB sulfation in different organs” value is on record as “strong inhibitory effect”. Further, the IC50 at SULT2A1 [3] worked out at 1640 nM; in [1] it was 1880 nM. In addition, in data set [1], the “residual activity of AB sulfation” value is reported as “less than 10%”. Further, in the data set with SULT2A1 (sulfation), the Km came out at 1.08 ± 0.17 µM. Moreover, the Vm in data set [5] (sulfation by HLC) was 0.052 ± 0.004 nmol/min/mg.
With `CC1(C)[C@@H](O)CC[C@]2(C)[C@H]3C(=O)C=C4[C@@H]5C[C@@](C)(C(=O)O)CC[C@]5(C)CC[C@@]4(C)[C@]3(C)CC[C@@H]12` [GA, glycyrrhetinic acid], in data set [2], the “inhibitory effect toward AB sulfation in different organs” value is listed as “strong inhibitory effect”. Besides, the “residual activity of AB sulfation” value in [1] is given as “less than 10%”.
For `Cc1cccc(Nc2ccccc2C(=O)O)c1C` [MFC, mefenamic acid], in [1], the “inhibition of AB sulfation” value was “less than 20%”.
Regarding `C[C@]12CC[C@H](O)C[C@H]1CC[C@@H]1[C@@H]2CC[C@]2(C)[C@@H](c3ccc(=O)oc3)C[C@H]3O[C@]132` [RB, resibufogenin], on SULT2A1 [4] (1, 10 and 100 µmol/L, 0.1 mg/mL protein, 60 min, Fig. S1B), the “sulfation rates by SULT2A1 compared with other bufadienolides” value is “higher than those of other bufadienolides”. The “trend of sulfation rate with increasing substrate concentration” value at SULT2A1 [4] (up to 100 µmol/L, SULT2A1) was “decreasing trend”.
For `C[C@]12CC[C@@H]3c4ccc(O)cc4CC[C@H]3[C@@H]1CCC2=O` [estrone], in data set [1], the “inhibition of AB sulfation” value is reported as “less than 20%”.
Turning to `CC(C)Cc1ccc(C(C)C(=O)O)cc1` (centres unmarked) [ibuprofen], in data set [1], the “inhibition of AB sulfation” value is listed as “less than 20%”.
`CS(=O)(=O)Nc1ccc([N+](=O)[O-])cc1Oc1ccccc1` [nimesulide]: the “inhibition of AB sulfation” value in [1] is given as “less than 20%”.

B1: rhSULT2A1 (Homo sapiens) (protein)
chain: MSDDFLWFEGIAFPTMGFRSETLRKVRDEFVIRDEDVIILTYPKSGTNWLAEILCLMHSKGDAKWIQSVPIWERSPWVESEIGYTALSETESPRLFSSHLPIQLFPKSFFSSKAKVIYLMRNPRDVLVSGYFFWKNMKFIKKPKSWEEYFEWFCQGTVLYGSWFDHIHGWMPMREEKNFLLLSYEELKQDTGRTIEKICQFLGKTLEPEELNLILKNSSFQSMKENKMSNYSLLSVDYVVDKAQLLRKGVSGDWKNHFTVAQAEDFDKLFQEKMADLPRELFPWE
A word on the Vmax: it is the rate approached at saturating substrate. In the case of B1, in [7], the Km came to 2.48 ± 1.15 µM, the Vmax came to 0.0073 µmol/min/mg and the Vmax/Km was found to be 2940 µL/min/mg.

B2: rhSULT1E1 (Homo sapiens) (protein)
chain: MNSELDYYEKFEEVHGILMYKDFVKYWDNVEAFQARPDDLVIATYPKSGTTWVSEIVYMIYKEGDVEKCKEDVIFNRIPFLECRKENLMNGVKQLDEMNSPRIVKTHLPPELLPASFWEKDCKIIYLCRNAKDVAVSFYYFFLMVAGHPNPGSFPEFVEKFMQGQVPYGSWYKHVKSWWEKGKSPRVLFLFYEDLKEDIRKEVIKLIHFLERKPSEELVDRIIHHTSFQEMKNNPSTNYTTLPDEIMNQKLSPFMRKGITGDWKNHFTVALNEKFDKHYEQQMKESTLKFRTEI
Consider B2, for which, in data set [8], the Km was 0.34 ± 0.13 µM, the Vmax is 0.00145 µmol/min/mg and the Vmax/Km stood at 4260 µL/min/mg.
